Results reported in ChEMBL document CHEMBL1144328, “2,3-Diarylthiophenes as selective EP1 receptor antagonists” (Bioorg Med Chem Lett, 2005).

Biological target: T1, Prostaglandin E2 receptor EP1 subtype (Homo sapiens, UniProt P34995)
T1 sequence (P34995 whole entry): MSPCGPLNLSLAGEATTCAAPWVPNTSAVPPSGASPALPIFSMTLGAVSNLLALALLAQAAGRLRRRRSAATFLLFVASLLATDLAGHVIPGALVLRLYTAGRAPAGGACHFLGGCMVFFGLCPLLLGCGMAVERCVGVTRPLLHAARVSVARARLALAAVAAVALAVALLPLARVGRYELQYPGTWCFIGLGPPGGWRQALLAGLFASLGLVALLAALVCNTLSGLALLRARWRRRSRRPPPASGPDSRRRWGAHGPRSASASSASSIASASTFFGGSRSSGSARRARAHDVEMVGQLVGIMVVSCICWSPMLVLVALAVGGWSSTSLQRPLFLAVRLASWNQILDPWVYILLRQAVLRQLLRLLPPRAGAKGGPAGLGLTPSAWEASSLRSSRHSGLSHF
Test: Binding affinity against Prostaglandin E receptor in presence of 2% human serum albumin
Conditions: not given

Row | Compound | Ki
1 | O=C(O)Cc1cccc(-c2sccc2-c2cc(Cl)ccc2OCc2ccccc2)c1 | 220 nM
2 | O=C(O)c1cccc(-c2sccc2-c2cc(Cl)ccc2OCc2ccccc2)n1 | 280 nM
3 | NS(=O)(=O)c1cccc(-c2ccsc2-c2cc(Cl)ccc2OCc2ccccc2)c1 | 18 nM
4 | O=C(O)c1cccc(-c2sccc2-c2cc(Cl)ccc2OCc2ccccc2)c1 | 70 nM
5 | O=S(=O)(Cc1ccccc1)Nc1cccc(-c2sccc2-c2cc(Cl)ccc2OCc2ccccc2)c1 | 72 nM
6 | CC(NC(=O)c1cccc(-c2sccc2-c2cc(Cl)ccc2OCc2ccccc2)c1)c1cccnc1 (stereo not given) | 17 nM
7 | OC(c1cncc(-c2sccc2-c2cc(Cl)ccc2OCc2ccccc2)c1)C(F)(F)F (stereo not given) | 6 nM
8 | O=C(Cc1ccccc1)Nc1cccc(-c2sccc2-c2cc(Cl)ccc2OCc2ccccc2)c1 | 5 nM
9 | N#CC(O)c1cncc(-c2sccc2-c2cc(Cl)ccc2OCc2ccccc2)c1 (stereo not given) | 160 nM
10 | OC(O)(c1cncc(-c2sccc2-c2cc(Cl)ccc2OCc2ccccc2)c1)C(F)(F)F | 5 nM
11 | O=C(O)c1cncc(-c2sccc2-c2cc(Cl)ccc2OCc2ccccc2)c1 | 90 nM

Biological target: T2, Prostaglandin E2 receptor EP1 subtype (Homo sapiens) (UniProt P34995)
T2 sequence (whole entry): T1 sequence (P34995 whole entry)
Test: Inhibitory activity against Prostaglandin E receptor in functional cell based assay
Conditions: not given
Outline: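 HEK293 cells stably expressing human EP1, grown with hygromycin B and G418 at 37 °C and 6% CO2, seeded one day before, then loaded with FLIPR no-wash dye for 1 h at 37 °C in HBSS/20 mM HEPES pH 7.4. FLIPR fluorescence read after a 10 min antagonist preincubation and 5 min PGE2. PGE2 curves (0.001–30 µM) run alone and at three fixed antagonist concentrations; Kb reported.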

Row | Compound | Kb
12 | O=C(O)Cc1cccc(-c2sccc2-c2cc(Cl)ccc2OCc2ccccc2)c1 | 66 nM
13 | O=C(O)c1cccc(-c2sccc2-c2cc(Cl)ccc2OCc2ccccc2)n1 | 1 nM
14 | NS(=O)(=O)c1cccc(-c2ccsc2-c2cc(Cl)ccc2OCc2ccccc2)c1 | 100 nM
15 | O=C(O)c1cccc(-c2sccc2-c2cc(Cl)ccc2OCc2ccccc2)c1 | 7 nM
16 | CC(NC(=O)c1cccc(-c2sccc2-c2cc(Cl)ccc2OCc2ccccc2)c1)c1cccnc1 (stereo not given) | 97 nM
17 | OC(O)(c1cncc(-c2sccc2-c2cc(Cl)ccc2OCc2ccccc2)c1)C(F)(F)F | 70 nM
18 | O=C(O)c1cncc(-c2sccc2-c2cc(Cl)ccc2OCc2ccccc2)c1 | 4 nM

Tested on: not listed separately
Test: Bioavailability of compound in rat
Assay type: ADME, organism-based
Conditions: in vivo

Row | Compound | bioavailability
19 | O=C(O)c1cccc(-c2sccc2-c2cc(Cl)ccc2OCc2ccccc2)n1 | 73%

Biological target: T1, Prostaglandin E2 receptor EP1 subtype
Test: Binding affinity against Prostaglandin E receptor was determined in human
Conditions: not given

Row | Compound | Ki
20 | O=C(O)Cc1cccc(-c2sccc2-c2cc(Cl)ccc2OCc2ccccc2)c1 | 15 nM
21 | O=C(O)c1cccc(-c2sccc2-c2cc(Cl)ccc2OCc2ccccc2)n1 | 6 nM
22 | NS(=O)(=O)c1cccc(-c2ccsc2-c2cc(Cl)ccc2OCc2ccccc2)c1 | 8 nM
23 | O=C(O)c1cccc(-c2sccc2-c2cc(Cl)ccc2OCc2ccccc2)c1 | 4 nM
24 | O=S(=O)(Cc1ccccc1)Nc1cccc(-c2sccc2-c2cc(Cl)ccc2OCc2ccccc2)c1 | 52 nM
25 | CC(NC(=O)c1cccc(-c2sccc2-c2cc(Cl)ccc2OCc2ccccc2)c1)c1cccnc1 (stereo not given) | 9 nM
26 | OC(c1cncc(-c2sccc2-c2cc(Cl)ccc2OCc2ccccc2)c1)C(F)(F)F (stereo not given) | 3 nM
27 | O=C(Cc1ccccc1)Nc1cccc(-c2sccc2-c2cc(Cl)ccc2OCc2ccccc2)c1 | 4 nM
28 | N#CC(O)c1cncc(-c2sccc2-c2cc(Cl)ccc2OCc2ccccc2)c1 (stereo not given) | 23 nM
29 | OC(O)(c1cncc(-c2sccc2-c2cc(Cl)ccc2OCc2ccccc2)c1)C(F)(F)F | 4 nM
30 | OC(c1cncc(-c2sccc2-c2cc(Cl)ccc2OCc2ccccc2)c1)(C(F)(F)F)C(F)(F)F | 260 nM
31 | O=C(O)c1cncc(-c2sccc2-c2cc(Cl)ccc2OCc2ccccc2)c1 | 3 nM

Biological target: T3, Thromboxane A2 receptor (Homo sapiens, UniProt P21731)
T3 sequence (P21731 whole entry): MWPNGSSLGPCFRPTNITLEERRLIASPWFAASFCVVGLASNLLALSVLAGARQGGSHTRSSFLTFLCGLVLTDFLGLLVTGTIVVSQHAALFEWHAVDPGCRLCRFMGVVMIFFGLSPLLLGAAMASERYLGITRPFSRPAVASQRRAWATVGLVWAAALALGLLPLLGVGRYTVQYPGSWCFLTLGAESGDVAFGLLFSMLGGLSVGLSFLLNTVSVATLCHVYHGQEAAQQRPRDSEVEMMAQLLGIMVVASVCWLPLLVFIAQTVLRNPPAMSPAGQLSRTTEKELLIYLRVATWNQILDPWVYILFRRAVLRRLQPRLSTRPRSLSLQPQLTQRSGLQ
Test: Binding affinity against human Prostanoid TP receptor
Conditions: not given

Row | Compound | Ki
32 | O=C(O)Cc1cccc(-c2sccc2-c2cc(Cl)ccc2OCc2ccccc2)c1 | 150 nM
33 | O=C(O)c1cccc(-c2sccc2-c2cc(Cl)ccc2OCc2ccccc2)n1 | 140 nM
34 | NS(=O)(=O)c1cccc(-c2ccsc2-c2cc(Cl)ccc2OCc2ccccc2)c1 | 390 nM
35 | O=C(O)c1cccc(-c2sccc2-c2cc(Cl)ccc2OCc2ccccc2)c1 | 100 nM
36 | O=S(=O)(Cc1ccccc1)Nc1cccc(-c2sccc2-c2cc(Cl)ccc2OCc2ccccc2)c1 | > 21000 nM
37 | CC(NC(=O)c1cccc(-c2sccc2-c2cc(Cl)ccc2OCc2ccccc2)c1)c1cccnc1 (stereo not given) | 1200 nM
38 | OC(c1cncc(-c2sccc2-c2cc(Cl)ccc2OCc2ccccc2)c1)C(F)(F)F (stereo not given) | 120 nM
39 | O=C(Cc1ccccc1)Nc1cccc(-c2sccc2-c2cc(Cl)ccc2OCc2ccccc2)c1 | > 21000 nM
40 | N#CC(O)c1cncc(-c2sccc2-c2cc(Cl)ccc2OCc2ccccc2)c1 (stereo not given) | 360 nM
41 | OC(O)(c1cncc(-c2sccc2-c2cc(Cl)ccc2OCc2ccccc2)c1)C(F)(F)F | 220 nM
42 | OC(c1cncc(-c2sccc2-c2cc(Cl)ccc2OCc2ccccc2)c1)(C(F)(F)F)C(F)(F)F | 200 nM
43 | O=C(O)c1cncc(-c2sccc2-c2cc(Cl)ccc2OCc2ccccc2)c1 | 230 nM

Tested on: not listed separately
Test: Half life of compound in rat
Assay type: ADME
Conditions: in vivo

Row | Compound | half-life
44 | O=C(O)Cc1cccc(-c2sccc2-c2cc(Cl)ccc2OCc2ccccc2)c1 | 3 h
45 | O=C(O)c1cccc(-c2sccc2-c2cc(Cl)ccc2OCc2ccccc2)n1 | 4 h
46 | NS(=O)(=O)c1cccc(-c2ccsc2-c2cc(Cl)ccc2OCc2ccccc2)c1 | 2 h
47 | O=C(O)c1cccc(-c2sccc2-c2cc(Cl)ccc2OCc2ccccc2)c1 | < 0.5 h
48 | O=S(=O)(Cc1ccccc1)Nc1cccc(-c2sccc2-c2cc(Cl)ccc2OCc2ccccc2)c1 | < 1 h
49 | CC(NC(=O)c1cccc(-c2sccc2-c2cc(Cl)ccc2OCc2ccccc2)c1)c1cccnc1 (stereo not given) | < 1 h
50 | OC(c1cncc(-c2sccc2-c2cc(Cl)ccc2OCc2ccccc2)c1)C(F)(F)F (stereo not given) | 1 h
51 | O=C(Cc1ccccc1)Nc1cccc(-c2sccc2-c2cc(Cl)ccc2OCc2ccccc2)c1 | < 1 h
52 | OC(O)(c1cncc(-c2sccc2-c2cc(Cl)ccc2OCc2ccccc2)c1)C(F)(F)F | 2 h
53 | O=C(O)c1cncc(-c2sccc2-c2cc(Cl)ccc2OCc2ccccc2)c1 | < 0.5 h

Tested on: not listed separately
Test: Maximum plasma concentration of compound in rat at 4 h
Assay type: ADME, organism-based
Conditions: not given

Row | Compound | Cmax
54 | O=C(O)c1cccc(-c2sccc2-c2cc(Cl)ccc2OCc2ccccc2)n1 | 20 µM

Biological target: T4, Prostaglandin E2 receptor EP1 subtype (Rattus norvegicus, UniProt P70597)
T4 sequence (P70597 whole entry): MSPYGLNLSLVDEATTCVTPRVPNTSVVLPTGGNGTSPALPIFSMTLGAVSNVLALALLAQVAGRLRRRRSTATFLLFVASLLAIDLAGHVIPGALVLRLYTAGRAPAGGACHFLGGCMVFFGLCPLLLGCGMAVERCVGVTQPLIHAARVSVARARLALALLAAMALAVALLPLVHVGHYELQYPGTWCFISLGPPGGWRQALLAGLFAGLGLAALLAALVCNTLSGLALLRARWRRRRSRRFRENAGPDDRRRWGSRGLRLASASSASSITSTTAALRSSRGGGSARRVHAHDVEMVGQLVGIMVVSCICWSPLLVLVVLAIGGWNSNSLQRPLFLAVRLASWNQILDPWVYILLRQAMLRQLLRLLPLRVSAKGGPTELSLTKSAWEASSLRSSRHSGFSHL
Test: Binding affinity towards Prostaglandin E receptor was determined in rat
Conditions: not given

Row | Compound | Ki
55 | O=C(O)c1cccc(-c2sccc2-c2cc(Cl)ccc2OCc2ccccc2)n1 | 12 nM
